Rce1 inh – inhibitors of yeast Ras-converting enzyme; Q03530; yeast membranes, quenched prenylated peptide cleavage fluorescence; calls only; hit rate 0.27% among 290,000; AID 2563;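 active = fall in fluorescence gain of 50% or more versus controls, with final raw signal at or below 3038400; inconclusive = same 50% fall but final raw signal above 3038400; inactive = fall in fluorescence gain under 50%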;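 note: plate controls were neutral control wells for no effect and wells lacking membranes for full effect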
Target sequence (Q03530 whole entry, looked up): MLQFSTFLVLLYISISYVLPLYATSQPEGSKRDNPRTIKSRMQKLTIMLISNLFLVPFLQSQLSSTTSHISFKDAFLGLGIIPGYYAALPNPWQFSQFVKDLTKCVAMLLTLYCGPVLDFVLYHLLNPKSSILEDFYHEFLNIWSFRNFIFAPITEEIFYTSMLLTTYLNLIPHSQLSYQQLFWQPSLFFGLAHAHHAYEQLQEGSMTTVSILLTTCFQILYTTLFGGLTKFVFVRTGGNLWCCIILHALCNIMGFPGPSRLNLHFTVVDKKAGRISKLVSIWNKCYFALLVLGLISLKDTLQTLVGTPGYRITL
VLA-4 inh – inhibition in a human VLA-4 binding assay | P13612 | VLA-4 expressing cells, ligand binding flow cytometry | inhibition, % (about 7 µM as worked out from the volumes in the protocol) | hit rate 0.2% among 330,000; in the data active = inhibition above about 50%
TAAR1 antagonist – antagonists of human TAAR1; inhibition, % at 3 µM; CHO RD-HGA16 TAAR1, Fluo-8 calcium fluorescence, antagonist; hit rate 1.5% among 360,000; AID 624466; Q96RJ0;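 active = inhibition above a per-plate cutoff, the mean inhibition of test compounds on that plate plus 3 SD, cut at about 49% in these data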;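 note: 0% = DMSO plus EC80 beta-PEA response and 100% = DMSO alone without agonist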
Target sequence (Q96RJ0 whole entry, looked up): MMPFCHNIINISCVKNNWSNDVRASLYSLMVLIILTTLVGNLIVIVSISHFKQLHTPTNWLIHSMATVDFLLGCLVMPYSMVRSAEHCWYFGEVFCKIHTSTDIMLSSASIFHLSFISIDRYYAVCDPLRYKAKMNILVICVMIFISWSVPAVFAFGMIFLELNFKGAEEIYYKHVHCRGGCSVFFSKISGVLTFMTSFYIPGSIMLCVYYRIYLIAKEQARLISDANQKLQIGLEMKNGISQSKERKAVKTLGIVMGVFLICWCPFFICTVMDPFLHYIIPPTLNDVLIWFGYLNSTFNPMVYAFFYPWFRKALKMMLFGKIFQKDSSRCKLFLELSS
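System: CHO RD-HGA16 cells bearing hTAAR1. Reagent: EC80 β-phenethylamine stimulus. Schedule: seeding 17-24 h prior, 75-min 37 °C, 30-min RT dye loading. Signal: Fluo-8 intracellular calcium dye fluorescence, real-time kinetic reads. Read-out: % inhibition from peak post-agonist over basal fluorescence ratio. Benchmarks: vehicle wells and EC80 agonist wells. Replicates: n of 1.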
TAAR1 agonist – human TAAR1 agonism; Q96RJ0; CHO RD-HGA16 TAAR1, Fluo-8 calcium fluorescence; vehicle wells 0%, saturating PEA agonist 100%; activation, % at 3 µM; hit rate 0.99% among 360,000; AID 624467;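 active = activation above the mean activation of all test compounds in the run plus 3 SD, cut at about 38% in these data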
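Test system: RD-HGA16 (CHO) cells co-expressing Gα16 and hTAAR1 | Doses: Single dose, 3 µM | Schedule: 17-24 h seeding, 75 min 37 °C dye, 30 min RT | Evaluation: % activation from peak over basal fluorescence ratio, DMSO-to-PEA scaled | Technique: Kinetic Fluo-8 calcium fluorescence | Benchmarks: Low control DMSO, high control PEA (EC100)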
Platelet DG rel – platelet dense granule release activity; inhibition, %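 (compounds screened at 7.5 µM in platelet-rich plasma)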; human platelet-rich plasma, SFLLRN dense granule ATP release, luminescence; hit rate 0.22% among 300,000;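 active = mean replicate score, as percent of positive control, at or above 50; inconclusive = mean below 50 but at least one replicate at or above 50; inactive = mean and every replicate below 50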
* hit, by the source's call; i = inactive; ? = inconclusive; . = no result given; + = active, no number. The list is not random: actives were taken first. Their share in the collection is about 2.6%.

SMILES	Rce1 inh	VLA-4 inh	TAAR1 antagonist	TAAR1 agonist	Platelet DG rel
CCOC(=O)c1nnn(-c2nc(N3CCCC3)nc(N3CCCC3)n2)c1-c1ccccc1	i	-14	18	0	-2
CC(C)(C)c1ccc(-n2nc(C#N)c(Cl)cc2=O)cc1	i	.	97*	13	0
NC(c1csc(Nc2ncccn2)n1)C1CCCCC1 (centres undefined)	.	.	-17	3	.
C=CCC[C@H](Cc1ccc(F)cc1)C(=O)O[C@H](CNC(=O)[C@@H](CC=C)CC(=O)N(CCO)Cc1ccccc1)c1ccccc1	.	26	56*	8	.
Cc1cc(C)c(C)c(C(=O)CSc2nnc(-c3ccc4[nH]c(C)c(C)c4c3)o2)c1C	i	-5	69*	6	1
CCCCNC(=O)C1C2C=CC(C2)C1C(=O)O (centres undefined)	i	-19	-5	42*	-11
COc1ccc(CCN2C(=O)C(Oc3ccccc3C)C2c2ccc3c(c2)OCO3)cc1 (centres undefined)	i	3	56*	8	25
CN(CC(=O)Nc1cccc(F)c1)C(=O)CCNC(=O)c1ccco1	i	1	-31	2	3
CCCCn1c(=O)[nH]c(=O)c2c1nc(-c1ccc(OC)c(Br)c1)n2CC(C)C	+	4	-10	-2	6
O=C(c1cc(-c2ccc(Cl)cc2)on1)N1CCc2ccccc2C1	i	2	3	39*	0
Cc1ccc(C(=O)/C=C/Nc2ccccn2)cc1	i	-2	6	-4	64*
CCN(CC)CCN(C(=O)c1ccc2ccccc2c1)c1nc2cc3c(cc2s1)OCO3	+	4	-37	-2	-11
CC(C)[C@H](NC(=O)OCc1ccccc1)C(=O)OCC(=O)NCCc1ccccc1	i	9	16	10	0
COc1ccccc1N1CCN(C(=O)c2cc3ccccc3[nH]2)CC1	i	0	53*	8	3
COc1ccc([N+](=O)[O-])cc1NS(=O)(=O)c1ccc(C)cc1	i	3	3	2	13
O=C(Nc1ccc(-c2csc(Nc3ccc(Cl)cc3)n2)cc1)c1cccc(C(F)(F)F)c1	i	2	18	-1	-10
COc1ccc(N2CC(C(=O)N3CCCC(C)C3)CC2=O)cc1 (centres undefined)	i	-4	-8	1	6
CCOc1ccccc1-n1nnnc1SCc1nc2ccccc2s1	i	18	53*	13	-2
Cc1cccc(N2CC(C(=O)Nc3nccs3)CC2=O)c1C (centres undefined)	i	-11	-15	2	12
O=C(NCC1CCCO1)C(c1cccs1)N(C(=O)Cn1nnc(-c2cccs2)n1)C1CCCC1 (centres undefined)	.	-4	-2	8	1
Cc1ccccc1C(=O)OCn1nnc2ccccc2c1=O	i	-3	-15	3	92*
COC(=O)c1ccccc1NC(=O)CN1C(=O)CSC1=O	i	-3	1	7	-4
CCOc1ccccc1NC(=O)C(c1ccccc1)N1CCN(C(=O)c2ccco2)CC1 (centres undefined)	.	0	11	11	.
CC(=O)Nc1cc(-c2ccccc2)cn2c(-c3ccc(F)cc3)cnc12	.	.	49*	6	.
C[C@H]1CN(S(=O)C(C)(C)C)[C@H](CCO)/C1=C\CCO (some centres undefined)	.	.	-4	1	.
SMILES	Rce1 inh	VLA-4 inh	TAAR1 antagonist	TAAR1 agonist	Platelet DG rel
CCN(CC(=O)NCc1ccc(Cl)cc1)C(=O)c1ccc(S(=O)(=O)N(C)C)cc1	i	2	-18	1	0
COc1ccc(C(N)c2csc(Nc3nncc4ccccc34)n2)cc1 (centres undefined)	.	.	46	42*	.
O=C(CSc1nnc2ccc(-c3ccccn3)nn12)Nc1cccc(F)c1	.	.	-21	4	.
CCCCc1c(-c2cccc(OC)c2)ncn1CCc1ccccc1OC	.	.	56*	22	.
O=C(Cn1c2c(c(-c3ccccc3Cl)cc1=O)CCC2)NCCCN1CCOCC1	i	6	8	3	1
O=C(Cc1ncon1)Nc1ccc(F)c(F)c1F	i	-19	-5	3	1
COc1ccc(C)cc1NC(=O)CN1C(=O)COc2ccc(S(=O)(=O)N3CCOCC3)cc21	+	-1	-1	0	-7
CN1CCN(S(=O)(=O)c2ccc([N+](=O)[O-])cc2)CC1	i	3	-11	4	4
CCOC(=O)c1ccc(NC(=O)c2nc[nH]c2C(=O)NCCCCNC(=O)c2[nH]cnc2C(=O)Nc2ccc(C(=O)OCC)cc2)cc1	.	-7	31	5	.
O=C(C1CCCN(S(=O)(=O)c2cccc3nonc23)C1)N1CCN(c2cccc(Cl)c2)CC1 (centres undefined)	i	-13	49*	10	2
CCOc1ccc(Cl)cc1-c1cc(C(=O)Nc2ccc(F)cc2)[nH]n1	.	.	16	1	.
CCCc1c(-c2cccc(Cl)c2)ncn1CCc1ccccc1OC	.	.	53*	19	.
CC1(c2nnnn2Cc2ccccc2)CCC(=O)N1CC1CCCCC1 (centres undefined)	.	.	18	4	.
CC1=NNC(=O)/C1=C\c1cn(-c2ccccc2)nc1-c1ccccc1	i	27	61*	31	4
NS(=O)(=O)c1ccc(CCNC(=O)COC(=O)/C=C/c2ccccc2Cl)cc1	i	5	-2	42*	-3
Cc1ccc([N+](=O)[O-])c(NC(=O)COC(=O)CCNS(=O)(=O)c2cccs2)c1C	.	.	-7	0	.
CC(C)c1cccc(OCC(=O)Nc2ccc(S(=O)(=O)Nc3ccccn3)cc2)c1	+	17	-12	-4	3
CS(=O)(=O)c1ccc2nc(NC(=O)c3ccc(=O)[nH]c3)sc2c1	i	14	-8	1	4
Cc1cc(=O)oc2c(C)cc(C(C)(C)C)cc12	.	.	-4	4	.
COc1ccc(NC(=O)CN(C)C(=O)CNC(=O)c2ccc3c(c2)OCO3)cc1	i	12	-4	-1	12
COc1ccc(NC(=O)CN(C)C(=O)c2cc(-c3cccs3)nn2-c2ccccc2)cc1	i	4	55*	9	-2
COc1ccc(NC(=O)c2cc(-c3cccs3)on2)cc1OC	i	-4	13	42*	8
OCC1(Cc2ccc(Cl)cc2)CCN(CCCc2ccccc2)CC1	i	15	-3	15	-1
Cc1ccc(Cl)cc1N1CCN(CC(=O)Nc2ccc(CN3CCCCC3)cc2)CC1	i	12	-3	52*	7
Cc1ccc(CNC(=O)c2oc3ccc(S(=O)(=O)N4CCOCC4)cc3c2C)cc1	i	-1	47	26	-7
COc1ccc(NC(=O)C2CCN(C(=O)Cc3ccccc3)CC2)cc1OC	i	-8	-17	1	0
CSCCC(NC(=O)COc1ccccc1)C(=O)N(C)Cc1ccc(SC)cc1 (centres undefined)	.	2	52*	19	.
O=C(CCl)N(c1ccc(Cl)cc1)c1c[nH]c2ccccc12	i	32	26	39*	-3

Screens: PubChem, several laboratories
